According to ChEMBL document CHEMBL1153968, “Discovery of 5-pyrrolopyridinyl-2-thiophenecarboxamides as potent AKT kinase inhibitors” (Bioorg Med Chem Lett, 2009):

Columns and labels:
[1] = target: RAC-alpha serine/threonine-protein kinase (Homo sapiens, UniProt P31749); test: Inhibition of AKT1
Procedure, shortened: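 AKT1 enzyme IC50 from the standard high-throughput AKT enzyme assay.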

[2] = Inhibition of AKT-mediated GSK3-beta phosphorylation in human BT474 cells by mechanistic assay; type: cell-based; conditions: BT-474
Procedure, shortened: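 Cellular mechanistic assay in BT474 cells measuring inhibition of GSK3β phosphorylation, reported as IC50.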

LNCaP = test: Cytotoxicity against human LNCAP cells; type: functional, cell-based
Procedure, shortened: (§1)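 Inhibition of cell proliferation, reported as IC50. AKT-sensitive lines were BT474 and LNCaP; HFF was the non-tumour-derived line.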

BT-474 = test: Cytotoxicity against human BT474 cells; type: functional, cell-based; procedure, shortened: as §1
HFF = test: Cytotoxicity against human HFF cells; type: cell-based; procedure, shortened: as §1
[3] = target: RAC-gamma serine/threonine-protein kinase (Homo sapiens, UniProt Q9Y243); test: Inhibition of AKT3
Chain of RAC-gamma serine/threonine-protein kinase (Q9Y243 whole entry): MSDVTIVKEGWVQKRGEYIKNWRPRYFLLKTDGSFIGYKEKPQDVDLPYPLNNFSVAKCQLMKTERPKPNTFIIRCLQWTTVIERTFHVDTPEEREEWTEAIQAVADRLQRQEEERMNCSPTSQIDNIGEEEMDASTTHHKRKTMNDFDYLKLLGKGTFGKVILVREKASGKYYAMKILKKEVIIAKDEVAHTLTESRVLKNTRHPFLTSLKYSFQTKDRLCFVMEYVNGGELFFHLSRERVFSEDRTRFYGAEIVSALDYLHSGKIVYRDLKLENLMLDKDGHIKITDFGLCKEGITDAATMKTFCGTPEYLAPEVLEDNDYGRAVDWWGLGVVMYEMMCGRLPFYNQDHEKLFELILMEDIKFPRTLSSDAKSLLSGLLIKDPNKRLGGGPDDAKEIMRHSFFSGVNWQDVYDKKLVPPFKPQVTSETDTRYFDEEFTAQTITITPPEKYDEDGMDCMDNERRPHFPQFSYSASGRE

[4] = target: Epidermal growth factor receptor (Homo sapiens, UniProt P00533)
Chain of Epidermal growth factor receptor (P00533 whole entry): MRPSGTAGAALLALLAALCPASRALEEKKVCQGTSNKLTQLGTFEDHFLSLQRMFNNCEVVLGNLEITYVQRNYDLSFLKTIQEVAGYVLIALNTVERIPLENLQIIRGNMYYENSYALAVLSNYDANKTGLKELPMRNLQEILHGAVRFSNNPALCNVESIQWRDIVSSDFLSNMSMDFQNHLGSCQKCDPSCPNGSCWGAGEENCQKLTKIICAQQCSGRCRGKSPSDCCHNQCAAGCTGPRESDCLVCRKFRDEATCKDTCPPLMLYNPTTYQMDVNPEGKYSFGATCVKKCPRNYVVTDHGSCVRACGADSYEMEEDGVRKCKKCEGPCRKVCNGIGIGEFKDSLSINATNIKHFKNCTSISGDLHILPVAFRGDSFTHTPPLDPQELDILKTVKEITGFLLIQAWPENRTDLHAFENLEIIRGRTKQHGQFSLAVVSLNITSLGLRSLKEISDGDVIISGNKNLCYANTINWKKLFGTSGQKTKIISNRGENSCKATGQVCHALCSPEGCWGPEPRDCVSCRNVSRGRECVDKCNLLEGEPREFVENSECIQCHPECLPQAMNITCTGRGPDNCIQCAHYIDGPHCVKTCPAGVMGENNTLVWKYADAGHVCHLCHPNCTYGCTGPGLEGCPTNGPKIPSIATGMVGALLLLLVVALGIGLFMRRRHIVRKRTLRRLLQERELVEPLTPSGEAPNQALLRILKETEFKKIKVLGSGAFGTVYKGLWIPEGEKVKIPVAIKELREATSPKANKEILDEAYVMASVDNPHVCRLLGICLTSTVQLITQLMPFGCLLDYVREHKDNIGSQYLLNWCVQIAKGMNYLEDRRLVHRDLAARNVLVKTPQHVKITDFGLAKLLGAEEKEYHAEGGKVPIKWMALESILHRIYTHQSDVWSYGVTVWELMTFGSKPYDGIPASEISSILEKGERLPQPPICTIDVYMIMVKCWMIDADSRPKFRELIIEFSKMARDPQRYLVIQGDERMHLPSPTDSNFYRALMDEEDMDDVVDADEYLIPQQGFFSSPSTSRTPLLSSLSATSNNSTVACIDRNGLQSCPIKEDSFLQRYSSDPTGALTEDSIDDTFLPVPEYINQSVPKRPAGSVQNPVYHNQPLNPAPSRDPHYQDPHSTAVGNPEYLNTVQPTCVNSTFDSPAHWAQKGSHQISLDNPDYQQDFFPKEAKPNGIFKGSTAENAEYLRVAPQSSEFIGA

[5] = target: Serine/threonine-protein kinase pim-1 (Homo sapiens, UniProt P11309); test: Inhibition of PIM1
Chain of Serine/threonine-protein kinase pim-1 (P11309 whole entry): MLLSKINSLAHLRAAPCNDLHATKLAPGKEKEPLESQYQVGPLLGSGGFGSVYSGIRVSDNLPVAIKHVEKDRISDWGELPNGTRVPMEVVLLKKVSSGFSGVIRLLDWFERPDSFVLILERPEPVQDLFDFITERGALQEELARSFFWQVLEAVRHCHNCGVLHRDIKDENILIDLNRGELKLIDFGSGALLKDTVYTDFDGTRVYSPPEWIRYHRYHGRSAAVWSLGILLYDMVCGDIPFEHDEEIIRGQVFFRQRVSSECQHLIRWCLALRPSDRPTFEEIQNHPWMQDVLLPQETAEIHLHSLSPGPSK

[6] = target: Protein kinase C alpha type (Homo sapiens, UniProt P17252); test: Inhibition of PKCalpha
[7] = target: MAP kinase-activated protein kinase 2 (Homo sapiens, UniProt P49137); test: Inhibition of MAPKAPK2
Chain of MAP kinase-activated protein kinase 2 (P49137 whole entry): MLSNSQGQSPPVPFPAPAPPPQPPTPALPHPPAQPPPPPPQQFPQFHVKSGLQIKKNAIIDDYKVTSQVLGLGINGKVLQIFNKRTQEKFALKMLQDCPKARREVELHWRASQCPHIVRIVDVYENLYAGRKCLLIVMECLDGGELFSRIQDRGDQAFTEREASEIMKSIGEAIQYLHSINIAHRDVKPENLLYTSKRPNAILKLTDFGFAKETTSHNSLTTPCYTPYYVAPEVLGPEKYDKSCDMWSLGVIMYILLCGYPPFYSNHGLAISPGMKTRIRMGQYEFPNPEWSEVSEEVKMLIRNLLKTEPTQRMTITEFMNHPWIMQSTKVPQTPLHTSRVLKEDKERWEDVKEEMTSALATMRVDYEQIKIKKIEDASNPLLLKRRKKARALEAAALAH

[8] = target: Glycogen synthase kinase-3 beta (Homo sapiens, UniProt P49841); test: Inhibition of GSK3-beta
Chain of Glycogen synthase kinase-3 beta (P49841 whole entry): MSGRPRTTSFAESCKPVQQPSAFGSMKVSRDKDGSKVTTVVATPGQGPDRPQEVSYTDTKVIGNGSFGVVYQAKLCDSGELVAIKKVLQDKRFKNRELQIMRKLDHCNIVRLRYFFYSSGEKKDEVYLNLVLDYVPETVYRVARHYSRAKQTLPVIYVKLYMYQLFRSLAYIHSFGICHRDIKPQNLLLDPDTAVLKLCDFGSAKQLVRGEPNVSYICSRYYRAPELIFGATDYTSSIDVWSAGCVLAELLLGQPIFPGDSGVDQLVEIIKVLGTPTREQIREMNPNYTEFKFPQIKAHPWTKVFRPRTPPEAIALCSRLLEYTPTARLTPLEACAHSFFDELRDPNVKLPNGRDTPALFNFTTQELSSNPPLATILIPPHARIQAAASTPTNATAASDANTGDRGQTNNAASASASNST

Mus musculus = test: Inhibition of GSK3-beta phosphorylation in human BT474 xenografted ip dosed mouse after 4 hrs administered once relative to control; type: functional, organism-based
Procedure, shortened: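 BT474 tumour-bearing xenograft mice received a single ip injection at 6.25, 12.5 or 25 mg/kg. Vehicle was 5% dextrose, pH 4.0. Tumours were harvested 4 h post-dose and pGSK3β levels compared with the vehicle group.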

[9] = Half life in rat at 2 mg/kg, iv after 24 hrs; type: ADME, organism-based; parameters: dose 2 mg/kg, route intravenous; conditions: in vivo
Procedure, shortened: (§2)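 iv/po crossover pharmacokinetic study in conscious male rats, n = 3. Dosing was 2 mg/kg iv and 10 mg/kg po.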

[10] = Cmax in rat at 2 mg/kg, iv after 24 hrs; type: ADME, organism-based; parameters: dose 2 mg/kg, route intravenous; conditions: in vivo; procedure, shortened: as §2
Rattus norvegicus [11] = test: (§3) AUC (0 to t) in rat at 10 mg/kg, po after 24 hrs; type: ADME, organism-based, Plasma; parameters: time < 24 hr, dose 10 mg/kg, route oral; conditions: in vivo, 24 h; procedure, shortened: as §2
Rattus norvegicus [12] = test: (§4) AUC (0 to t) in rat at 2 mg/kg, iv after 24 hrs; type: ADME, organism-based, Plasma; parameters: time < 24 hr, dose 2 mg/kg, route intravenous; conditions: in vivo, 24 h; procedure, shortened: as §2
[13] = Clearance in rat at 2 mg/kg, iv after 24 hrs; type: ADME, organism-based; parameters: dose 2 mg/kg, route intravenous; conditions: in vivo; procedure, shortened: as §2
[14] = Cmax in rat at 10 mg/kg, po after 24 hrs; type: ADME, organism-based; parameters: dose 10 mg/kg, route oral; conditions: in vivo; procedure, shortened: as §2
Rattus norvegicus [15] = test: (§5) Oral bioavailability in rat at 10 mg/kg after 24 hrs; type: ADME, organism-based; conditions: in vivo, 24 h; procedure, shortened: as §2
[16] = as §3; type: ADME, organism-based, Plasma; parameters: time < 24 hr, dose 10 mg/kg, route oral; conditions: plasma; procedure, shortened: as §2
[17] = as §4; type: ADME, organism-based, Plasma; parameters: time < 24 hr, dose 2 mg/kg, route intravenous; conditions: plasma; procedure, shortened: as §2
[18] = Half life in rat at 10 mg/kg, po after 24 hrs; type: ADME, organism-based; parameters: dose 10 mg/kg, route oral; conditions: in vivo; procedure, shortened: as §2
[19] = as §5; type: ADME, organism-based; conditions: in vivo; procedure, shortened: as §2

Chain of RAC-alpha serine/threonine-protein kinase (P31749 whole entry): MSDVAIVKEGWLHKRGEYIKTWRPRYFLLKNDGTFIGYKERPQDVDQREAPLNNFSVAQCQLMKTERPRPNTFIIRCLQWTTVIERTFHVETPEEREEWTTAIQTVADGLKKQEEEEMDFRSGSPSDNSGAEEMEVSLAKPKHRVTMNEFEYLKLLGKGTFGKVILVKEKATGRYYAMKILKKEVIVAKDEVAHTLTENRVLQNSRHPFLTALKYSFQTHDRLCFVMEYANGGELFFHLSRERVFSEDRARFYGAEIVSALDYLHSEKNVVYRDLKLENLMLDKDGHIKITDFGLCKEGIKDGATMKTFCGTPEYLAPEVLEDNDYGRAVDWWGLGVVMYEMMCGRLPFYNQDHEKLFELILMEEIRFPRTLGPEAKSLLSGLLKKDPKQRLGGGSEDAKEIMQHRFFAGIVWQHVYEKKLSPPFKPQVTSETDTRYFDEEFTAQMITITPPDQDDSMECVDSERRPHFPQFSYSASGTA

Structure (SMILES) | IC50 [1] | IC50 [2] | Ki [1] | IC50 (LNCaP) | IC50 (BT-474) | IC50 (HFF) | IC50 [3] | other results
NCC(NCc1ccc(-c2ccnc3[nH]ccc23)s1)c1ccccc1 (stereo unspecified) | 100 nM | > 10000 nM |  |  |  |  |  | 
NC[C@H](Cc1ccncc1)NC(=O)c1cc(Br)c(-c2ccnc3[nH]ccc23)s1 |  | 1900 nM | 2 nM | 750 nM | 2300 nM | 3600 nM |  | 
COc1ccc(C[C@@H](CN)NC(=O)c2cc(Br)c(-c3ccnc4[nH]ccc34)s2)cc1 | 3 nM | 1000 nM | 5 nM | 720 nM | 1900 nM | 890 nM | 2 nM | 
NCC(CNc1ccc(-c2ccnc3[nH]ccc23)s1)c1ccccc1 (stereo unspecified) | 250 nM | > 10000 nM |  |  |  |  |  | 
NCC(NC(=O)c1cc(-c2ccccc2)c(-c2ccnc3[nH]ccc23)s1)c1ccccc1 (stereo unspecified) | 50 nM | 10000 nM |  |  |  |  |  | 
NC[C@H](Cc1ccccc1F)NC(=O)c1cc(Br)c(-c2ccnc3[nH]ccc23)s1 | 1 nM | 220 nM |  | 39 nM | 120 nM | 260 nM | 2 nM | 
NCCCC(NC(=O)c1cc(Br)c(-c2ccnc3[nH]ccc23)s1)c1ccccc1 (stereo unspecified) | 20 nM | 4800 nM |  |  |  |  |  | 
NCC(NC(=O)c1cc(C2CC2)c(-c2ccnc3[nH]ccc23)s1)c1ccccc1 (stereo unspecified) | 6 nM | 800 nM |  |  |  |  |  | 
NCC(NC(=O)c1ccc(-c2c[nH]c3ncccc23)s1)c1ccccc1 (stereo unspecified) | 16 nM | 240 nM |  |  |  |  |  | 
NC[C@H](Cc1ccccc1)NC(=O)c1cc(Br)c(-c2ccnc3[nH]ccc23)s1 | 1 nM | 100 nM | 0.06 nM | 21 nM | 230 nM | 90 nM | 2 nM | 
NC(CNC(=O)c1cc(Br)c(-c2ccnc3[nH]ccc23)s1)c1ccccc1 (stereo unspecified) | 40 nM | > 10000 nM |  |  |  |  |  | 
CNCC(Cc1ccccc1)NC(=O)c1cc(Br)c(-c2ccnc3[nH]ccc23)s1 (stereo unspecified) | 2 nM | 260 nM |  |  |  |  |  | 
CNCC(NC(=O)c1cc(Br)c(-c2ccnc3[nH]ccc23)s1)c1ccccc1 (stereo unspecified) | 3 nM | 780 nM |  |  |  |  |  | 
NCC(C(=O)Nc1ccc(-c2ccnc3[nH]ccc23)s1)c1ccccc1 (stereo unspecified) | 3 nM | 560 nM |  |  |  |  |  | 
NC[C@H](Cc1ccc(F)cc1)NC(=O)c1cc(Br)c(-c2ccnc3[nH]ccc23)s1 | 1 nM | 180 nM | 0.06 nM | 66 nM | 500 nM | 490 nM | 2 nM | 
NC[C@H](CC1CCCCC1)NC(=O)c1cc(Br)c(-c2ccnc3[nH]ccc23)s1 | 1 nM | 1900 nM | 0.79 nM | 440 nM | 2600 nM |  | 3 nM | 
Cc1cc(C(=O)NC(CN)c2ccccc2)sc1-c1ccnc2[nH]ccc12 (stereo unspecified) | 8 nM | 120 nM |  |  |  |  |  | 
CCNCC(Cc1ccccc1)NC(=O)c1cc(Br)c(-c2ccnc3[nH]ccc23)s1 (stereo unspecified) | 4 nM | 1100 nM |  |  |  |  |  | 

Structure (SMILES) | IC50 [1] | IC50 [2] | Ki [1] | IC50 (LNCaP) | IC50 (BT-474) | IC50 (HFF) | IC50 [3] | other results
NC[C@H](Cc1cccc(F)c1)NC(=O)c1cc(Br)c(-c2ccnc3[nH]ccc23)s1 | 1 nM | 90 nM | 0.03 nM | 18 nM | 240 nM | 260 nM |  | IC50 [4]: 10 µM; IC50 [5]: 794 nM; IC50 [6]: 40 nM; IC50 [7]: 2500 nM; IC50 [8]: 20 µM; Activity (Mus musculus): Dose-dependent effect
CC(C)NCC(Cc1ccccc1)NC(=O)c1cc(Br)c(-c2ccnc3[nH]ccc23)s1 (stereo unspecified) | 10 nM | 2100 nM |  |  |  |  |  | 
NC[C@H](Cc1ccc(C(F)(F)F)cc1)NC(=O)c1cc(Br)c(-c2ccnc3[nH]ccc23)s1 | 2 nM | 2000 nM | 2 nM | 440 nM | 1200 nM | 1300 nM | 3 nM | 
NCC(NC(=O)c1cc(-c2cn[nH]c2)c(-c2ccnc3[nH]ccc23)s1)c1ccccc1 (stereo unspecified) | 63 nM | 2500 nM |  |  |  |  |  | 
NCC(C(=O)Nc1cc(Br)c(-c2ccnc3[nH]ccc23)s1)c1ccccc1 (stereo unspecified) | 25 nM | 4700 nM |  |  |  |  |  | 
NC[C@H](Cc1cccc(C(F)(F)F)c1)NC(=O)c1cc(Br)c(-c2ccnc3[nH]ccc23)s1 | 1 nM | 170 nM | 0.1 nM | 78 nM | 60 nM | 530 nM | 1 nM | 
NC[C@H](Cc1ccccc1C(F)(F)F)NC(=O)c1cc(Br)c(-c2ccnc3[nH]ccc23)s1 | 3 nM | 50 nM | 0.05 nM | 24 nM | 60 nM | 730 nM | 2 nM | 
NCC(Cc1ccccc1)NC(=O)c1cc(Br)c(-c2ccnc3[nH]ccc23)s1 (racemic) | 1 nM | 80 nM | 0.04 nM | 45 nM | 200 nM | 410 nM | 3 nM | half-life [9]: 228 min; Cmax [10]: 712 ng/mL; AUC (Rattus norvegicus [11]): 664 ng·h/mL; AUC (Rattus norvegicus [12]): 893 ng·h/mL; clearance [13]: 49 mL/min/kg; Cmax [14]: 248 ng/mL; F (Rattus norvegicus [15]): 38%
NCC(NC(=O)c1cc(-c2cccnc2)c(-c2ccnc3[nH]ccc23)s1)c1ccccc1 (stereo unspecified) | 63 nM | 6000 nM |  |  |  |  |  | 
NCCC(NC(=O)c1cc(Br)c(-c2ccnc3[nH]ccc23)s1)c1ccccc1 (stereo unspecified) | 8 nM | 1500 nM |  |  |  |  |  | 
NCC(NC(=O)c1cc(-c2ccnc3[nH]ccc23)cs1)c1ccccc1 (stereo unspecified) | 40 nM | 1000 nM |  |  |  |  |  | 
CN(C)CC(NC(=O)c1cc(Br)c(-c2ccnc3[nH]ccc23)s1)c1ccccc1 (stereo unspecified) | 20 nM | > 10000 nM |  |  |  |  |  | 
NCC(NC(=O)c1cc(-c2c[nH]c3ncccc23)cs1)c1ccccc1 (stereo unspecified) | 25 nM | 1100 nM |  |  |  |  |  | 
NCC(NC(=O)c1ccc(-c2ccnc3[nH]ccc23)s1)c1ccccc1 (stereo unspecified) | 6 nM | 190 nM |  |  |  |  |  | 
NCCNC(=O)c1cc(Br)c(-c2ccnc3[nH]ccc23)s1 | 158 nM | > 10000 nM |  |  |  |  |  | 
NC[C@@H](Cc1ccccc1)NC(=O)c1cc(Br)c(-c2ccnc3[nH]ccc23)s1 | 32 nM | 6000 nM | 20 nM | 2700 nM | 4500 nM | 1900 nM | 40 nM | 
NCC(NC(=O)c1cc(Br)c(-c2ccnc3[nH]ccc23)s1)c1ccccc1 (racemic) | 8 nM | 500 nM | 20 nM | 750 nM | 4000 nM | 1200 nM | 20 nM | half-life [9]: 216 min; Cmax [10]: 1800 ng/mL; AUC(0-t) at 24 h [16]: 3400 ng·h/mL; AUC(0-t) at 24 h [17]: 3250 ng·h/mL; clearance [13]: 16.7 mL/min/kg; half-life [18]: 246 min; Cmax [14]: 550 ng/mL; bioavailability [19]: 32%
